Data reported in ChEMBL document CHEMBL1157070, “Polyhydroxysteroidal glycosides from the starfish Anthenea chinensis” (J Nat Prod, 2010).
pIC50: −log10 of the molar value. Activity calls are given as the source filed them. The rule behind the calls is not given here.

Key:
Tubulin (Sus scrofa) = Tubulin (Sus scrofa) (UniProt P02554+P02550); assay: Induction of pig brain tubulin polymerization at 10 ug/ml
[1] = Cytotoxicity against human U87MG cells after 72 hrs by MTT assay; type: functional, cell-based, U-87MG ATCC; conditions: U-87 MG
Summary of the method: (§1)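 MTT colorimetric read-out per a previously described method. K-562 (human leukemia) used 10-hydroxycamptothecine as positive control, U87MG (human spongioblastoma) used nimustine. IC50 read from dose-response curves as the concentration causing 50% reduction in absorption versus control cells. Mean of three independent experiments, triplicate wells per concentration.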

K562 = assay: Cytotoxicity against human K562 cells after 72 hrs by MTT assay; type: functional, cell-based; conditions: K562, 72 h; summary of the method: as §1
Bel-7402 = assay: Cytotoxicity against human Bel7402 cells after 72 hrs by SRB assay; type: functional, cell-based; conditions: Bel-7402, 72 h
Summary of the method: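 Human hepatoma BEL-7402 cells, sulforhodamine B protein stain per a reported method. Dose-response curves plotted; IC50 taken as the concentration giving 50% lower absorption than control cells. Means of three independent experiments, each concentration in triplicate wells. 10-Hydroxycamptothecine as positive control.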

Tubulin (Sus scrofa), sequence (P02550 whole entry, looked up): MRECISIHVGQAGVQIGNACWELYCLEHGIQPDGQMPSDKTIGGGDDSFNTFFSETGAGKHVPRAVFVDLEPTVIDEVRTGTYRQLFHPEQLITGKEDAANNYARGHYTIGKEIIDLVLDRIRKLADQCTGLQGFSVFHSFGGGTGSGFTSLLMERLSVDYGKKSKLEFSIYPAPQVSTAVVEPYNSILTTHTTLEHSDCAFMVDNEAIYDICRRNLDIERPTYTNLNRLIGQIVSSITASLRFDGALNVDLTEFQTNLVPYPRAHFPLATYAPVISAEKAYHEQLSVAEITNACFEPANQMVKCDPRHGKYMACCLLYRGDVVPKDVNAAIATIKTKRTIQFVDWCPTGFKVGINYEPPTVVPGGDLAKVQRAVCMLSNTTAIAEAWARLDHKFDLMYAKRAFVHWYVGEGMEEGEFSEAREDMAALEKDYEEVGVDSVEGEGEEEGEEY
Tubulin (Sus scrofa), sequence (P02554 whole entry, looked up): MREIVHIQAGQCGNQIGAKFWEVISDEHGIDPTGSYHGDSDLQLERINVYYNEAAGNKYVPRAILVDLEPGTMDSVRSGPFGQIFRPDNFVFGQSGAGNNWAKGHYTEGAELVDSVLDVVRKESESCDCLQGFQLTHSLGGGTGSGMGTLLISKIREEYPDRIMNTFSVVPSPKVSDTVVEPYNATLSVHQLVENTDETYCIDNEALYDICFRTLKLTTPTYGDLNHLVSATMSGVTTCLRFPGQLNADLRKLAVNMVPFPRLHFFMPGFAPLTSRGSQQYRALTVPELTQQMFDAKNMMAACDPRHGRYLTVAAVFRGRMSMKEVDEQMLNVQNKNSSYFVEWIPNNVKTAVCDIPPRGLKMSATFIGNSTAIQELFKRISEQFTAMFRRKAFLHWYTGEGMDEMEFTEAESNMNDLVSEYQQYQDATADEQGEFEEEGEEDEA

**Q.** Which Activity (Tubulin (Sus scrofa)) does the source give for `CCC(CC[C@@H](C)[C@H]1[C@H](O[C@@H]2O[C@@H]([C@@H](O)COC)[C@H](O[C@@H]3O[C@@H]([C@@H](O)COC)[C@H](O)[C@H]3O)[C@H]2O)CC2=C3[C@@H](O)[C@@H](O)[C@H]4C[C@H](O)CC[C@]4(C)[C@H]3CC[C@@]21C)C(C)C` (mixture of isomers) here?
**A.** Its Activity is “inactive”.

**Q.** What about the pIC50 [1] of the same molecule?
**A.** Its pIC50 is < 4.61.

**Q.** And the pIC50 (K562)?
**A.** The pIC50 was 5.55.

**Q.** And the pIC50 (Bel-7402)?
**A.** The pIC50 was 5.31.

**Q.** With `CCC(CC[C@@H](C)[C@H]1[C@H](O[C@@H]2O[C@@H]([C@@H](O)COC)[C@H](O)[C@H]2O)CC2=C3[C@@H](O[C@@H]4O[C@@H]([C@@H](O)COC)[C@H](O)[C@H]4O)[C@@H](O)[C@H]4C[C@H](O)CC[C@]4(C)[C@H]3CC[C@@]21C)C(C)C` (mixture of isomers) as the molecule, how does the pIC50 [1] read?
**A.** The pIC50 was 5.44.

**Q.** What about the pIC50 (K562) of the same molecule?
**A.** The pIC50 was 6.22.

**Q.** What about the pIC50 (Bel-7402) of the same molecule?
**A.** Its pIC50 is 5.57.

**Q.** Which results are given for `COC[C@H](O)[C@@H]1O[C@@H](O[C@@H]2[C@@H](O)[C@H](O[C@@H]3CC4=C5[C@@H](O)[C@@H](O)[C@H]6C[C@H](O)CC[C@]6(C)[C@H]5CC[C@]4(C)[C@H]3[C@H](C)CCCC(C)C)O[C@H]2[C@@H](O)COC)[C@H](O)[C@H]1O` [ANTHENOSIDE E]?
**A.** Activity (Tubulin (Sus scrofa)): inactive; pIC50 [1]: < 4.60; pIC50 (K562): 5.21; pIC50 (Bel-7402): 5.08

**Q.** With `C=C(CC[C@@H](C)[C@H]1[C@H](O[C@@H]2O[C@@H]([C@@H](O)COC)[C@H](O[C@@H]3O[C@@H]([C@@H](O)COC)[C@H](O)[C@H]3O)[C@H]2O)CC2=C3[C@@H](O)[C@@H](O)[C@H]4C[C@H](O)CC[C@]4(C)[C@H]3CC[C@@]21C)C(C)C` [ANTHENOSIDE G] as the molecule, how does the Activity (Tubulin (Sus scrofa)) read?
**A.** Its Activity is “inactive”.

**Q.** What about the pIC50 [1] of the same molecule?
**A.** The pIC50 was < 4.60.

**Q.** And the pIC50 (K562)?
**A.** The pIC50 was 5.34.

**Q.** And the pIC50 (Bel-7402)?
**A.** The pIC50 was 5.26.

**Q.** Which results are given for `CC[C@@]1(O)C(=O)OCc2c1cc1n(c2=O)Cc2cc3cc(O)ccc3nc2-1` [HYDROXYCAMPTOTHECIN]?
**A.** pIC50 (K562): 6.80; pIC50 (Bel-7402): 6.44

**Q.** With `Cc1ncc(CNC(=O)N(CCCl)N=O)c(N)n1` [NIMUSTINE] as the molecule, how does the pIC50 [1] read?
**A.** The pIC50 was 6.08.
